In the library only some 1.4% were active in any assay of this set; here they are far more common.
UCH37 DUB inh: human UCH37 deubiquitinating enzyme inhibition; Q9Y5K5; purified proteasome/UCH37, Ub-AMC cleavage fluorescence; inhibition, % (concentration not given with the values); actives 0.33% (n = 330,000); AID 588478;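 active = mean inhibition over replicate wells above about 20%, limit read from the data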
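assay system = human UCH37 enzyme supplied as purified proteasome complex | amount = proteasome at 0.15 nM in the dispensed enzyme solution | schedule = 30 min compound-proteasome preincubation then 25 min substrate reaction, room temperature | measured by = fluorescence, ex 355 nm, em 460 nm | benchmarks = no-proteasome wells (full inhibition) and compound-free wells (no inhibition)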
TbMetRS inhib: Trypanosoma brucei MetRS inhibition. AID 624268. actives 0.4% (n = 360,000). inhibition, % at 11.9 µM. purified T. brucei MetRS, ATP depletion, Kinase-Glo luminescence;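 active = inhibition above a per-plate cutoff of the control wells' mean inhibition plus 3 SD, cut at about 5.5% in these data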
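Dosing: 11.9 µM single point; system: parasite MetRS enzyme; technique: luminescence of leftover ATP; times: 15 min enzyme-compound preincubation, 2 h reaction, 10 min detection, 25 °C; replicates: each compound tested once; read-out basis: percent inhibition relative to median high and low control wells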
Rin1-Abl PPI inh: blocks binding of human Rin1 to Abl. inhibition, % at 7.35 µM. actives 0.4% (n = 360,000). AID 588664. TR-FRET Rin1/Abl binding, biochemical. P00519+Q13671; in the data active = inhibition above about 5%, passing the limit was not always enough
ATG4B inh: ATG4B (human) cysteine protease inhibition. Q9Y4P1. ATG4B cleavage of LC3-PLA2, NBD-HPC fluorescence, 1 h. inhibition, % at 8.33 µM. actives 0.51% (n = 340,000); in the data active = inhibition above about 40%
Rin1 Abl conf: confirmation of inhibitors of human Rin1-Abl interaction | actives 49% (n = 1,300) | shares compounds with Rin1-Abl PPI inh | inhibition, % at 7.35 µM | TR-FRET Rin1-Abl binding, purified proteins | AID 602124
GFP quench-1: GFP fluorescence interference artifact | shares compounds with Rin1-Abl PPI inh | inhibitors/quenchers counterscreen | inhibition, % at 6.75 µM | actives 8.5% (n = 1,300) | AID 602125;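 note: ABL1-eGFP fusion protein alone without its partner RIN1-SBP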
GFP quench dose: counter-screen for Rin1-Abl inhibitors: GFP quenchers, dose response; shares compounds with Rin1-Abl PPI inh; GFP fluorescence interference/quenching counterscreen; IC50, µM; 230 tested, under 10 active; AID 602182; call rule not given here;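 note: ABL1-eGFP fusion protein alone without its RIN1 binding partner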
GFP quench-2: quenches GFP fluorescence in Rin1-Abl counterscreen | GFP fluorescence quenching counterscreen, biochemical | shares compounds with Rin1-Abl PPI inh | IC50, µM | 25 tested, under 10 active | AID 602397; call rule not given here
Each line names hits and unclear results; the compound was inactive in the other large screens (follow-up assays come after a bar, where shown). Cut-off read from the data, not from the text of the source, unless noted: active = inhibition above about 6.5%; inactive = the rest.

Cc1cccc(NC(=O)NCc2ccc3c(c2)cc(C)n3C)c1	Rin1-Abl PPI inh 7.8 | Rin1 Abl conf inactive | GFP quench-1 inactive
Cc1ccc(-n2c(SCC(=O)NCc3ccco3)nnc2-c2cccnc2)c(C)c1	Rin1-Abl PPI inh 12 | Rin1 Abl conf 9.7 | GFP quench-1 inactive
COc1cc(OC)cc(-c2oc(=O)c3cc(OC)c(OC)cc3c2C#CCCO)c1	Rin1-Abl PPI inh 29 | Rin1 Abl conf 76 | GFP quench-1 inactive
COc1cccc(CC(=O)Nc2ccc(S(=O)(=O)N3CCCCC3)cc2)c1	Rin1-Abl PPI inh 8.9 | Rin1 Abl conf inactive | GFP quench-1 inactive
COc1nccc(C(F)(F)F)c1C(=O)Nc1ccc(Cl)cc1	none
Cc1cc(C)nc(N(C#N)Cc2ccccc2)n1	Rin1-Abl PPI inh 7.2 | Rin1 Abl conf inactive | GFP quench-1 inactive
O=C(CC1C(=O)NCCN1Cc1c(F)cccc1Cl)NCCCOc1cccnc1 (stereo not given)	Rin1-Abl PPI inh 14 | Rin1 Abl conf 12 | GFP quench-1 inactive
O=C(C(=O)N1CCCCCC1)c1c[nH]c2ccccc12	none
COc1cc2c(C(=O)N3CCN(c4cccc(Cl)c4)CC3)cn(C)c(=O)c2cc1OC	Rin1-Abl PPI inh 17 | Rin1 Abl conf 32 | GFP quench-1 inactive | GFP quench dose inactive
Cc1ccc(OCCCN(C)C)c(Br)c1	none
Cc1ccc(Cl)cc1N1CCN(C(CC(C)C)c2nnnn2CC2CCCO2)CC1 (stereo not given)	Rin1-Abl PPI inh 7.4 | Rin1 Abl conf inactive | GFP quench-1 inactive
CC(=O)NC(c1ccco1)c1cc(Cl)c2cccnc2c1O (stereo not given)	Rin1-Abl PPI inh 11 (no result: UCH37 DUB inh, ATG4B inh) | Rin1 Abl conf 11 | GFP quench-1 inactive
CCCNC(=O)C1(CC2CC(c3ccccc3)=NO2)CCN(C(=O)c2cc(OCC)c(OCC)c(OCC)c2)CC1 (stereo not given)	none (no result: UCH37 DUB inh)
COc1ccc2[nH]c(=O)c(CN(C(=O)NC3CCCCC3)C3CCCC3)cc2c1	none
O=C(CNC(=O)Cc1ccccc1)NCc1cccc(C(F)(F)F)c1	none
Cc1ccc(C(=O)NC(C)CCc2ccccc2)cc1[N+](=O)[O-] (stereo not given)	none
CC(C)C(=O)N1C2CCC1CC(O)(c1ccc(F)cc1)C2 (stereo not given)	Rin1-Abl PPI inh 7.0 | Rin1 Abl conf inactive | GFP quench-1 inactive
Cc1cccc(NC(=O)C2(C)CC3c4ccccc4C2c2ccccc23)c1 (stereo not given)	none
CC1(C(=O)NS(=O)(=O)C2CC2)CCCN(C(=O)c2cc3ccccc3s2)C1 (stereo not given)	none (no result: UCH37 DUB inh, ATG4B inh)
O=C(CN1C(=O)COc2ccccc21)NCCCN1CCN(Cc2ccccc2)CC1	none
CCOC(=O)C1=C(C)NC(C)=C(C(=O)OCC)C1C(=O)OCC(=O)NCc1ccc(F)cc1	none
Cc1ccc(S(=O)(=O)N2CCN(c3ncnc4scc(-c5ccccc5)c34)CC2)cc1	none
COc1ccc(-c2csc(/C(C#N)=C\c3ccc(OC)c([N+](=O)[O-])c3)n2)cc1	none
CN(C)c1cccc(CNC(=O)c2ccc3nc([C@@H]4O[C@H](CO)[C@H](O)[C@H](O)[C@H]4O)[nH]c3c2)c1	Rin1-Abl PPI inh 14 (no result: UCH37 DUB inh, ATG4B inh) | Rin1 Abl conf inactive | GFP quench-1 inactive
O=C(Cn1[nH]c(=O)c2ccccc2c1=O)Nc1ccc(-c2nnc3n2CCCCC3)cc1	Rin1-Abl PPI inh 12 | Rin1 Abl conf 10 | GFP quench-1 inactive
CC(=O)Nc1sc(NN=Cc2ccccc2F)nc1-c1ccc(C)cc1	none (no result: TbMetRS inhib, Rin1-Abl PPI inh, ATG4B inh)
Cc1cccc(C)c1NC(=O)c1cc(S(=O)(=O)N2CCOCC2)cn1C	none
COc1ccc(NC(=O)Cn2c(=O)n(CC3CCCO3)c(=O)c3cc(OC)c(OC)cc32)cc1OC (stereo not given)	Rin1-Abl PPI inh 9.9 | Rin1 Abl conf 8.8 | GFP quench-1 inactive
CCCCn1c(SCC2CCCO2)nc2cc(S(N)(=O)=O)ccc21 (stereo not given)	Rin1-Abl PPI inh 5.9 | Rin1 Abl conf inactive | GFP quench-1 inactive
COc1cccc(C(=O)N2CCC(O)(c3cccnc3)CC2)c1	none
Cc1ccc(C(=O)NC2CCCC2)s1	none
Cn1c2ccc(F)cc2c2nnc(SCCN3CCOCC3)nc21	none
CCN(C(=O)COC(=O)c1cc(Cl)ccc1OC)c1c(N)n(Cc2ccccc2)c(=O)[nH]c1=O	Rin1-Abl PPI inh 8.7 | Rin1 Abl conf inactive | GFP quench-1 inactive
CCCc1cc(N2CCN(c3ccccn3)CC2)n2nc(C)c(-c3ccccc3)c2n1	Rin1-Abl PPI inh 8.1 | Rin1 Abl conf inactive | GFP quench-1 inactive
CC1CCCCN1c1ncnc(N)c1[N+](=O)[O-] (stereo not given)	Rin1-Abl PPI inh 7.2 | Rin1 Abl conf inactive | GFP quench-1 inactive
COc1ccc(NC(=O)NNC(=O)CCC(=O)Nc2ccccc2Cl)cc1	none
O=C(CSCc1ccc([N+](=O)[O-])cc1)N/N=C/c1ccncc1	none (no result: UCH37 DUB inh)
Cc1nc(N2CCOCC2)c2oc3ccccc3c2n1	none
Nc1nc(NC2CCCC2)cc(=O)[nH]1	Rin1-Abl PPI inh 18 | Rin1 Abl conf 24 | GFP quench-1 inactive | GFP quench dose inactive
Cc1cc(C)nc(N(C#N)Cc2ccc([N+](=O)[O-])cc2)n1	none
CC(=O)Nc1cccc(-c2ccnc3c2CC(C)(C(=O)NCc2ccc(N(C)C)cc2)O3)c1 (stereo not given)	Rin1-Abl PPI inh 6.7 (no result: UCH37 DUB inh, ATG4B inh) | Rin1 Abl conf inactive | GFP quench-1 inactive
Cc1ccccc1-c1cnc(C(O)c2ccccc2)[nH]1 (stereo not given)	none (no result: UCH37 DUB inh, ATG4B inh)
CCC(=O)N1CCc2cc(S(=O)(=O)CCC(=O)N3CCCC(C)C3)ccc21 (stereo not given)	none
COc1ccc(C2c3c(nc[nH]c3=O)Oc3nc[nH]c(=O)c32)cc1	Rin1-Abl PPI inh 50 (no result: ATG4B inh) | Rin1 Abl conf 64 | GFP quench-1 inactive | GFP quench dose inactive
N#Cc1ccccc1Sc1ccccc1C(=O)NCC(c1ccco1)N1CCCC1 (stereo not given)	Rin1-Abl PPI inh 49 | Rin1 Abl conf 62 | GFP quench-1 inactive | GFP quench dose inactive | GFP quench-2 inactive
O=C(NCCO)c1ccc2nc(-c3ccco3)c(-c3ccco3)nc2c1	Rin1-Abl PPI inh 10.0 | Rin1 Abl conf inactive | GFP quench-1 14
COCCN(C(=O)c1cccc(N2C(=O)CCC2=O)c1)c1nc(-c2ccc([N+](=O)[O-])cc2)cs1	none
CCOC(=O)c1ccc(NC(=O)COc2ccccc2CNCCc2ccccc2)cc1	Rin1-Abl PPI inh 19 | Rin1 Abl conf 24 | GFP quench-1 inactive | GFP quench dose inactive

Assay outcomes: PubChem, several laboratories
